Assay results published in ChEMBL document CHEMBL4725316, “Discovery of novel anti-breast cancer agents derived from deguelin as inhibitors of heat shock protein 90 (HSP90)” (Bioorg Med Chem Lett, 2020).
Blank lines part the entries; values can stand above or below the compound they belong to. Active and inactive are the calls of the source. The rule behind the calls is not given here.

How the values were obtained:
JIMT-1 [1] = test: Cytotoxicity against human JIMT-1 cells assessed as reduction in cell viability at 10 uM incubated for 72 hrs by MTS assay relative to control; format: functional; details: JIMT-1, read-out: INH
Summary of the method: (§1)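 Single-concentration primary screen: trastuzumab-sensitive BT474, trastuzumab-resistant JIMT-1 (HER2-positive breast cancer) or normal human embryonic kidney HEK293 cells exposed to compound at 10 μM for 72 h; viability by MTS assay versus DMSO control. Mean ± SEM of at least three independent experiments; Student's t-test.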

BT-474 [2] = test: Cytotoxicity against human BT-474 cells assessed as reduction in cell viability at 10 uM incubated for 72 hrs by MTS assay relative to control; format: functional; details: BT-474, read-out: INH; summary of the method: as §1
HEK293 = test: Cytotoxicity against human HEK293 cells assessed as reduction in cell viability at 10 uM incubated for 72 hrs by MTS assay; format: cell-based; details: hek293, 72 h; summary of the method: as §1
[3] = target: T1, Heat shock protein HSP90 (Homo sapiens) (UniProt P07900+P08238); test: Inhibition of HSP90 in human JIMT-1 cells assessed as reduction in HSP90 expression at 5 uM incubated for 72 hrs by immunoblot analysis; format: cell-based
Summary of the method: (§2)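 BT474 and JIMT-1 cells treated 72 h with indicated compound concentrations or vehicle; 30 μg total lysate protein resolved by SDS-PAGE and immunoblotted for HER2, phospho-HER2 (Tyr1221/1222), EGFR, phospho-EGFR (Tyr1068), survivin, HSP90 and HSP70, with actin as loading control.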

[4] = target: T1, Heat shock protein HSP90 (Homo sapiens); test: Inhibition of HSP90 in human JIMT-1 cells assessed as reduction in HSP70 expression at 10 uM incubated for 24 hrs by DAPI staining based confocal microscopy; format: cell-based
Summary of the method: (§3)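 Immunocytochemistry: cells treated 24 h with compound (10 μM) or geldanamycin (0.3 μM), immunostained for HSP70 with DAPI nuclear counterstain, imaged by confocal microscopy at ×500 original magnification.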

[5] = target: T1, Heat shock protein HSP90 (Homo sapiens); test: Inhibition of HSP90 in human BT-474 cells assessed as reduction in EGFR phosphorylation at 10 uM incubated for 72 hrs by immunoblot analysis; format: cell-based; summary of the method: as §2
[6] = target: T1, Heat shock protein HSP90 (Homo sapiens); test: Inhibition of HSP90 in human BT-474 cells assessed as reduction in survivin expression at 10 uM incubated for 72 hrs by immunoblot analysis; format: cell-based; summary of the method: as §2
[7] = target: T1, Heat shock protein HSP90 (Homo sapiens); test: Inhibition of HSP90 in human JIMT-1 cells assessed as reduction in survivin expression at 5 uM incubated for 72 hrs by immunoblot analysis; format: cell-based; summary of the method: as §2
[8] = target: T1, Heat shock protein HSP90 (Homo sapiens); test: Inhibition of HSP90 in human JIMT-1 cells assessed as reduction in EGFR expression at 5 uM incubated for 72 hrs by immunoblot analysis; format: cell-based; summary of the method: as §2
[9] = target: T1, Heat shock protein HSP90 (Homo sapiens); test: Inhibition of HSP90 in human BT-474 cells assessed as reduction in HER2 phosphorylation at 10 uM incubated for 72 hrs by immunoblot analysis; format: cell-based; summary of the method: as §2
[10] = target: T1, Heat shock protein HSP90 (Homo sapiens); test: Inhibition of HSP90 in human JIMT-1 cells assessed as reduction in HER2 expression at 5 uM incubated for 72 hrs by immunoblot analysis; format: cell-based; summary of the method: as §2
[11] = target: T1, Heat shock protein HSP90 (Homo sapiens); test: Inhibition of HSP90 in human JIMT-1 cells assessed as reduction in HER2 phosphorylation at 5 uM incubated for 72 hrs by immunoblot analysis; format: cell-based; summary of the method: as §2
[12] = target: T1, Heat shock protein HSP90 (Homo sapiens); test: Inhibition of HSP90 in human BT-474 cells assessed as reduction in EGFR expression at 10 uM incubated for 72 hrs by immunoblot analysis; format: cell-based; summary of the method: as §2
BT-474 [13] = test: Cytotoxicity against human BT-474 cells assessed as reduction in cell viability incubated for 72 hrs by MTS assay; format: functional, cell-based
Summary of the method: (§4)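 Dose-response in BT474 (trastuzumab-sensitive) and JIMT-1 (trastuzumab-resistant) HER2-positive breast cancer cells: compound at 0.1, 0.5, 1, 5, 10 or 20 μM for 72 h, viability by MTS assay. IC50 with 95% confidence intervals calculated from the curves; mean ± SEM of at least three independent experiments, one-way ANOVA with Bonferroni post hoc test versus DMSO control.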

JIMT-1 [14] = test: Cytotoxicity against human JIMT-1 cells assessed as reduction in cell viability incubated for 72 hrs by MTS assay; format: functional, cell-based; summary of the method: as §4
[15] = target: T1, Heat shock protein HSP90 (Homo sapiens); test: Inhibition of HSP90 in human JIMT-1 cells assessed as reduction in EGFR phosphorylation at 5 uM incubated for 72 hrs by immunoblot analysis; format: cell-based; summary of the method: as §2
[16] = target: T1, Heat shock protein HSP90 (Homo sapiens); test: Inhibition of HSP90 in human BT-474 cells assessed as reduction in HSP90 expression at 10 uM incubated for 72 hrs by immunoblot analysis; format: cell-based; summary of the method: as §2
[17] = target: T1, Heat shock protein HSP90 (Homo sapiens); test: Inhibition of HSP90 in human JIMT-1 cells assessed as reduction in HSP70 expression at 5 uM incubated for 72 hrs by immunoblot analysis; format: cell-based; summary of the method: as §2
[18] = target: T1, Heat shock protein HSP90 (Homo sapiens); test: Inhibition of HSP90 in human BT-474 cells assessed as reduction in HSP70 expression at 10 uM incubated for 24 hrs by DAPI staining based confocal microscopy; format: cell-based; summary of the method: as §3
[19] = target: T1, Heat shock protein HSP90 (Homo sapiens); test: Inhibition of HSP90 in human BT-474 cells assessed as reduction in HSP70 expression at 10 uM incubated for 72 hrs by immunoblot analysis; format: cell-based; summary of the method: as §2
[20] = target: T1, Heat shock protein HSP90 (Homo sapiens); test: Inhibition of HSP90 in human BT-474 cells assessed as reduction in HER2 expression at 10 uM incubated for 72 hrs by immunoblot analysis; format: cell-based; summary of the method: as §2

Structure (SMILES): COc1cc(NC(=O)c2ccc3c(c2OC)C=CC(C)(C)O3)ccc1OCCCC1CCN(CCO)CC1
inhibition at 10 µM (JIMT-1 [1]): > 50% | inhibition at 10 µM (BT-474 [2]): > 50%

Structure (SMILES): COc1cc(NC(=O)c2ccc3c(c2OC)C=CC(C)(C)O3)ccc1OCCC1CCCCN1C (centres undefined)
inhibition at 10 µM (JIMT-1 [1]): > 50% | inhibition at 10 µM (BT-474 [2]): > 50%

Structure (SMILES): COc1cc(NC(=O)c2ccc3c(c2OC)C=CC(C)(C)O3)ccc1OCCCN1CCCCC1
inhibition at 10 µM (JIMT-1 [1]): > 50% | inhibition at 10 µM (BT-474 [2]): > 50%

Structure (SMILES): COc1cc(NC(=O)c2ccc3c(c2OC)C=CC(C)(C)O3)ccc1OCCCC1CCCCN1 (centres undefined)
inhibition at 10 µM (JIMT-1 [1]): > 50% | inhibition at 10 µM (BT-474 [2]): > 50%

Structure (SMILES): COc1cc(NC(=O)c2ccc3c(c2OC)C=CC(C)(C)O3)ccc1OCCCC1CCN(C)CC1
inhibition at 10 µM (JIMT-1 [1]): > 50% | inhibition at 10 µM (BT-474 [2]): > 50%

Structure (SMILES): COc1cc(NC(=O)c2ccc3c(c2OC)C=CC(C)(C)O3)ccc1OCC1CCNCC1
inhibition at 10 µM (JIMT-1 [1]): > 50% | inhibition at 10 µM (BT-474 [2]): > 50%

Structure (SMILES): COc1cc(NC(=O)c2ccc3c(c2OC)C=CC(C)(C)O3)ccc1OCC1CCN(C)CC1
inhibition at 10 µM (JIMT-1 [1]): > 50% | inhibition at 10 µM (BT-474 [2]): > 50%

Structure (SMILES): COc1cc(NC(=O)c2ccc3c(c2OC)C=CC(C)(C)O3)ccc1OCCCC1CCNCC1
inhibition at 10 µM (JIMT-1 [1]): > 50% | inhibition at 10 µM (BT-474 [2]): > 50%

inhibition [3]: inactive | inhibition [4]: inactive | inhibition [5]: Active | inhibition [8]: Active | inhibition [9]: Active | inhibition [10]: Active | inhibition [11]: Active | inhibition [12]: Active | inhibition [15]: Active | inhibition [16]: inactive | inhibition [17]: inactive | inhibition [18]: inactive | inhibition [19]: inactive | inhibition [20]: Active
Structure (SMILES): COc1cc(NC(=O)c2ccc3c(c2OC)C=CC(C)(C)O3)ccc1OCCC1CCCCN1 (centres undefined)
Activity (HEK293): Non-Toxic | inhibition [6]: Active | inhibition [7]: Active | inhibition at 10 µM (JIMT-1 [1]): > 50% | Activity (BT-474 [13]): Dose-dependent effect | IC50 (BT-474 [13]; BT-474, 72 h): 8.53 µM | Activity (JIMT-1 [14]): Dose-dependent effect | IC50 (JIMT-1 [14]; JIMT-1, 72 h): 4.45 µM | inhibition at 10 µM (BT-474 [2]): > 50%
